Data: ChEMBL document CHEMBL2424587, “Antiproliferative activity of abietane diterpenoids against human tumor cells” (J Nat Prod, 2013)

What was measured:
Assay type in all cases: functional, cell-based
SK-MEL-1 = experiment: Cytotoxicity against human SK-MEL-1 cells after 72 hrs by MTT assay; conditions: SK-MEL-1, 72 h
Summary of the method: (§1)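 MTT assay: 1 × 10^4 exponentially growing cells per well incubated 72 h over a range of compound concentrations; MTT 0.5 mg/mL for 4 h at 37 °C, then 10% SDS in 0.05 M HCl overnight at room temperature in the dark; absorbance at 570 nm. Leukemia and SK-MEL-1 lines grown in RPMI 1640, MCF-7 in DMEM, both with 10% heat-inactivated FBS. IC50 given as mean ± SEM of 3–5 independent experiments, each in triplicate.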

MCF7 = experiment: Cytotoxicity against human MCF7 cells after 72 hrs by MTT assay; conditions: MCF7, 72 h; summary of the method: as §1
MOLT-3 = experiment: Cytotoxicity against human MOLT3 cells after 72 hrs by MTT assay; conditions: MOLT-3, 72 h; summary of the method: as §1
U-937 = experiment: Cytotoxicity against human U937 cells after 72 hrs by MTT assay; conditions: U-937, 72 h; summary of the method: as §1
HL-60 = experiment: Cytotoxicity against human HL60 cells after 72 hrs by MTT assay; conditions: HL-60, 72 h; summary of the method: as §1

Compound | IC50 (SK-MEL-1) [µM] | IC50 (MCF7) [µM] | IC50 (MOLT-3) [µM] | IC50 (U-937) [µM] | IC50 (HL-60) [µM]
COc1ccc(C(=O)OC/C=C(\C)C[C@@H](O)[C@@]2(C)[C@H](C)CC=C3[C@@H]2CCCC3(C)C)cc1 | > 30 | > 30 | > 30 | > 30 | > 30
CC(=O)OC1=C(C(C)C)C(=O)C2=C(C1=O)[C@@]1(C)CCCC(C)(C)[C@@H]1[C@H](OC(C)=O)[C@H]2OC(C)=O | 8.1 | 5.9 | 3 | 6.4 | 9
COc1c(O)c2c(c(O)c1C(C)C)C(=O)C[C@H]1C(C)=C(C)C(=O)C[C@]21C | > 30 | > 30 | > 30 | > 30 | > 30
CCCC(=O)OC/C=C(\C)C[C@@H](O)[C@@]1(C)[C@H](C)CC=C2[C@@H]1CCCC2(C)C | > 30 | > 30 | > 30 | > 30 | > 30
C[C@H]1Cc2c(O)c3c(c(O)c2O1)[C@@]1(C)CCC(=O)C(C)(C)C1=C(O)C3=O [TEUVINCENONE A] | > 30 | > 30 | 2.7 | 1.5 | 3.5
CCC(=O)OC1=C(C(C)C)C(=O)C2=C(C1=O)[C@@]1(C)CCCC(C)(C)[C@@H]1[C@H](OC(=O)CC)[C@H]2OC(C)=O | 27.4 | 28.3 | 10.8 | 3.9 | 4.7
CC(C)C1=CC2=CC(=O)[C@H]3C(C)(C)CCC[C@]3(C)C2=C(O)C1=O [TAXODIONE] | 9.6 | > 30 | 1.8 | 3 | 4.8
C/C(=C\CO)C[C@@H](O)[C@@]1(C)[C@H](C)CC=C2[C@@H]1CCCC2(C)C | > 30 | > 30 | > 30 | > 30 | > 30
CC(=O)O[C@H](C/C(C)=C/C(=O)O)[C@@]1(C)[C@H](C)CC=C2[C@@H]1CCCC2(C)C | > 30 | > 30 | > 30 | > 30 | > 30
C/C(=C\COC(=O)c1ccccc1)C[C@@H](O)[C@@]1(C)[C@H](C)CC=C2[C@@H]1CCCC2(C)C | > 30 | > 30 | > 30 | > 30 | > 30
CC(=O)OC1=C2C(C)(C)CCC[C@]2(C)c2c(cc(C(C)C)c(OC(C)=O)c2OC(C)=O)C1=O | 9.9 | > 30 | 4.6 | 4.6 | 4.1
CCO[C@@H]1C[C@H]2C(C)(C)CCC[C@]2(C)C2=C1C(=O)C(C(C)C)=C(O)C2=O | > 30 | > 30 | > 30 | > 30 | > 30
CC(=O)O[C@H]1C2=C(C(=O)C(O)=C(C(C)C)C2=O)[C@@]2(C)CCCC(C)(C)[C@@H]2[C@@H]1OC(=O)c1ccc([N+](=O)[O-])cc1 | 6.7 | 9.1 | 1.5 | 1.4 | 3.8
CCC(=O)O[C@@H]1[C@@H](OC(C)=O)C2=C(C(=O)C(O)=C(C(C)C)C2=O)[C@@]2(C)CCCC(C)(C)[C@H]12 | 9 | 17.1 | 6.3 | 7 | 11.8
CC(C)c1c(O)c(O)c2c(c1O)C(=O)C(O)=C1C(C)(C)CCC[C@@]12C | 10 | 27.5 | 8.8 | 4.3 | 4.1
COC(=O)/C=C(\C)C[C@@H](OC(C)=O)[C@@]1(C)[C@H](C)CC=C2[C@@H]1CCCC2(C)C | > 30 | > 30 | > 30 | > 30 | > 30
CC(=O)O[C@@H]1[C@@H](OC(C)=O)C2=C(C(=O)C(O)=C(C(C)C)C2=O)[C@@]2(C)CCCC(C)(C)[C@H]12 | 16.2 | 23.3 | 5.4 | 12.1 | 15.9
CC(=O)O[C@H]1C2=C(C(=O)C(O)=C(C(C)C)C2=O)[C@@]2(C)CCCC(C)(C)[C@@H]2[C@@H]1O | 29.1 | 6.8 | 12.7 | 13.7 | 25.4
CC(C)C1=C(O)C(=O)C2=C(CC[C@H]3C(C)(C)CCC[C@]23C)C1=O [ROYLEANONE] | > 30 | > 30 | 13.6 | > 30 | > 30
CCCC(=O)O[C@@H]1[C@@H](OC(C)=O)C2=C(C(=O)C(O)=C(C(C)C)C2=O)[C@@]2(C)CCCC(C)(C)[C@H]12 | 3.6 | 6.5 | 3.5 | 3.4 | 5.6
CC(=O)O[C@H]1C2=C(C(=O)C(OC(=O)c3ccc(Cl)cc3)=C(C(C)C)C2=O)[C@@]2(C)CCCC(C)(C)[C@@H]2[C@@H]1OC(=O)c1ccc(Cl)cc1 | > 30 | > 30 | > 30 | 5.6 | 5.7
COc1c(O)c2c(c(O)c1C(C)C)C(=O)C[C@H]1C(C)(C)CCC[C@]21C [INUROYLEANOL] | > 30 | > 30 | > 30 | 11.1 | 20.8
COc1cc([C@@H]2c3cc4c(cc3[C@@H](O[C@@H]3O[C@@H]5CO[C@@H](C)O[C@H]5[C@H](O)[C@H]3O)[C@H]3COC(=O)[C@H]23)OCO4)cc(OC)c1O [ETOPOSIDE] |  |  |  | 1.4 | 0.5
CC(=O)Oc1c(C(C)C)cc2c(c1OC(C)=O)[C@@]1(C)CCCC(C)(C)C1=C(O)C2=O | 24.1 | > 30 | 13.4 | 8.4 | 11.5
CC(=O)O[C@H]1C2=C(C(=O)C(OC(=O)c3ccc([N+](=O)[O-])cc3)=C(C(C)C)C2=O)[C@@]2(C)CCCC(C)(C)[C@@H]2[C@@H]1O | 5.7 | 11.4 | 10 | 1.1 | 8.4
CCC(=O)OC/C=C(\C)C[C@@H](O)[C@@]1(C)[C@H](C)CC=C2[C@@H]1CCCC2(C)C | > 30 | > 30 | > 30 | 24.7 | > 30
CC(=O)O[C@H](C/C(C)=C/CO)[C@@]1(C)[C@H](C)CC=C2[C@@H]1CCCC2(C)C | > 30 | > 30 | > 30 | > 30 | > 30
